# Bioassay records (PubChem)
# S100A4 inh HTS: blocks human S100A4 binding to myosin IIA peptide; P26447; 360,000 compounds, 0.14% hits; AID 652163; inhibition, % at 10.7 µM; S100A4/TAMRA-MyoIIA peptide fluorescence polarization;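 active = mean inhibition of at least 70% across replicates, with every replicate also reaching that level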
# Target sequence (P26447 whole entry, looked up): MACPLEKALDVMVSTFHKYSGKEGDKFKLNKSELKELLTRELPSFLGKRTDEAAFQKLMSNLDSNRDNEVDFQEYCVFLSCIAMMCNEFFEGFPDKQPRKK
#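 Material: S100A4 monomer protein / Buffer or medium: 50 mM HEPES pH 7.2, 10 mM CaCl2, 100 mM KCl / Times: 5 min incubation before reading / Benchmarks: neutral control DMSO, positive control TFP / Reagent: labelled myosin peptide probe, 5 nM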
# SIRT5 block: sirtuin-5 (human) deacylase inhibition; inhibition, % at 15 µM; Purified SirT5, succinyl-peptide AMC, trypsin-coupled fluorescence; 330,000 compounds, 1.1% hits; Q9NXA8; AID 652115; in the data active = inhibition above about 15%
# Target sequence (Q9NXA8 whole entry, looked up): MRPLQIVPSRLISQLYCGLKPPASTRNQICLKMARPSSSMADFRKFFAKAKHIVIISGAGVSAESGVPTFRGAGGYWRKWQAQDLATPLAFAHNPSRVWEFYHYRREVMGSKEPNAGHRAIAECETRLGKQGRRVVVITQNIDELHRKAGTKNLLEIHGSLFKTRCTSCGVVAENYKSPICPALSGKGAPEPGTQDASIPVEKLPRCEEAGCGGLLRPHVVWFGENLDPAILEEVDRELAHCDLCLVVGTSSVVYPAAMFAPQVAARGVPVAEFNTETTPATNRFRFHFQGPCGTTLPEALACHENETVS
# Cneo AK release: Cryptococcus neoformans lysis via adenylate kinase release. C. neoformans lysis, adenylate kinase release luminescence, 4 h; normalised: neutral wells 0, clomiphene wells 100. lysis activity, % at 15 µM. 360,000 compounds, 0.2% hits. AID 651654;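 active = mean lysis activity across replicates of at least 80%, whatever share of replicates individually reach that level; inactive = mean lysis activity below 80%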
#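 Material: C. neoformans cells | Amount: Yeast cell density of 5 × 10^6 cells/mL | Medium: Fresh YPD growth medium | Dosing: Single dose | Times: Static 4 h at 37 °C with compound, 1 h detection | Detection: AK luminescence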
# PGC1a acetyl inh: lowers PGC1a acetylation signal in U2OS cells | AlphaScreen anti-acetyl-lysine; with virally co-expressed GCN5 acetyltransferase | inhibition, % at 15.6 µM | 350,000 compounds, 0.17% hits;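 active = every replicate shows inhibition of at least 40%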;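 note: 0% = neutral control wells and 100% = positive control wells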
# Statin myotox sup: protects C2C12 myotubes from simvastatin toxicity; 330,000 compounds, 0.78% hits; rescue of ATP level, % at 7.49 µM; ATP luminescence, 48 h; scaled: DMSO 0, geranylgeraniol control 100; AID 602340;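 active = mean ATP rescue above about 67%, or every replicate alone reaching that limit, limit read from the data, passing the limit was not always enough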;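 note: myotubes were challenged with 10 µM simvastatin during compound exposure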
# Ecoli rRNA inh: inhibits bacterial ribosomal RNA function over humanized ribosomes; E. coli WT GFP vs humanized-ribosome RFP mutants, fluorescence, 24 h; active compounds read low; DMSO median 0, no signal -100; GFP signal change (wild-type ribosome), % (no concentration beside the values); 350,000 compounds, 1.6% hits; AID 720706;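 active = significant combined selectivity score with lowered wild-type GFP, culture density cut under 30%, mutant RFP and density less affected; inactive = any of these conditions unmet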
# Starred values were filed as active, the others as inactive; . = no result given; ! = repeats disagree. Rows were chosen to be rich in hits. Some 3% of all compounds tested hit in one or more screens of this group.
SMILES,S100A4 inh HTS,SIRT5 block,Cneo AK release,PGC1a acetyl inh,Statin myotox sup,Ecoli rRNA inh
Cc1ccc(S(=O)(=O)N(C)C[C@H]2Oc3cc(C#Cc4ccncc4)ccc3S(=O)(=O)N([C@H](C)CO)C[C@@H]2C)cc1,-19.4,17.5*,45.5,36.0,10.4,-2.5
CCNC(=O)Nc1ccc2c(c1)C(=O)N(C)[C@@H]1CC[C@@H](CC(=O)NCC3CCCCC3)O[C@@H]1CO2,-0.1,3.5,-4.5,-4.1,-11.9,0.6
CCSCC1COC(c2cccn2Cc2ccc(C)cc2)=N1 (stereo not drawn),.,.,2.5,-7.8,-0.6,.
COc1ccccc1N1CCN(C(C)C(=O)N2CC(C)OC(C)C2)CC1 (stereo not drawn),-1.6,19.8*,0.5,10.5,8.9,4.4
C[C@@H]1CN([C@H](C)CO)C(=O)c2cc(NS(=O)(=O)c3ccccc3)ccc2O[C@H]1CN(C)Cc1ccc(-c2ccccc2)cc1,-2.1,15.9*,4.5,6.6,-26.3,-2.2
O/N=C\c1ccccc1Oc1ccc(F)cc1,-0.8,-5.2,.,.,.,-24.8*
COc1ccc(NC(=O)N(C)C[C@H]2OCc3ccccc3-c3c(n(C)c4ccccc34)C(=O)N([C@@H](C)CO)C[C@@H]2C)cc1,19.3,2.5,-2.3,-0.7,.,-3.4
O=C(O)CC1=C(Nc2ccccc2)C(=O)N(c2ccccc2)C1c1ccc(Br)cc1 (stereo not drawn),1.7,17.0*,.,.,.,-21.9
Cc1ccccc1S(=O)(=O)N1[C@@H]2Cn3c(cccc3=O)[C@H]1[C@@H](C(=O)N1CCOCC1)[C@@H]2CO,8.6,1.4,1.3,.,22.7,3.0
Cc1ccc(S(=O)(=O)NC2c3cccc4cccc(c34)C2Sc2nc(C)cc(C)n2)cc1 (stereo not drawn),.,.,-1.8,-11.9,.,.
Cc1cc(=O)oc2c3c(cc(OCC(=O)NC(Cc4ccc(Cl)cc4)C(=O)O)c12)OC(C)(C)CC3 (stereo not drawn),-2.1,-57.8,3.2,4.8,0.0,-38.5*
CCNC(=O)C[C@H]1CC[C@@H]2[C@@H](COc3ccc(NC(=O)Nc4ccc(Cl)cc4)cc3C(=O)N2C)O1,5.5,0.2,3.6,-9.0,19.1,-6.4
O=C(C1CCCCC1)N1CC2(C1)[C@@H](c1ccccc1)[C@H](CO)N2Cc1nccs1,-1.6,1.9,.,.,.,-0.5
CC(C)NC(=O)N(C)C[C@@H]1Oc2c(NS(=O)(=O)c3ccc(Cl)cc3)cccc2C(=O)N([C@@H](C)CO)C[C@@H]1C,4.1,-7.0,0.6,-4.7,-8.8,-5.1
S=C(Nc1ccc(Cl)cc1Cl)Nc1ccccc1Oc1ccccc1,.,.,359.7*,15.6,-9.0,.
CCOC(=O)c1cn[nH]c1NC(=S)Nc1ccc(Cl)cc1,-1.3,-1.1,-4.5,2.7,10.9,-40.6*
CCNC(=O)C[C@@H]1CC[C@H]2[C@@H](COC[C@@H](O)CN2S(=O)(=O)c2ccccc2F)O1,-5.1,2.9,95.0*,5.7,7.0,2.7
COc1cc(C(=O)N(CCc2ccccc2)C2=CC3CCC(C2)N3C)cc(OC)c1OC (stereo not drawn),.,.,3.8,-7.3,91.2*,.
C[C@@H]1CN([C@@H](C)CO)C(=O)c2cc(C3=CCCC3)cnc2O[C@H]1CN(C)Cc1ccc(F)cc1,-42.2,0.3,4.2,1.1,-1.2,-0.8
COc1ccc(S(=O)(=O)N[C@@H]2CC[C@H](CC(=O)N3CCC(Cc4ccccc4)CC3)O[C@H]2CO)cc1,-0.3,2.1,-3.3,-3.6,35.4,4.6
COc1ccccc1S(=O)(=O)N[C@@H]1CC[C@H](CC(=O)NCc2cc(F)cc(F)c2)O[C@@H]1CO,-1.6,-0.8,.,17.0,.,-1.1
CCOc1ccc(NS(=O)(=O)c2ccc(-c3coc(C)n3)cc2)cc1,-2.1,-0.4,-0.5,7.9,2.4,-0.6
O=C1N[C@@H](c2ccccc2)COCc2cn(nn2)CC[C@H]1Cc1ccc(-c2ccccc2)cc1,.,.,.,.,.,-2.0
CO[C@H]1CN(C)C(=O)c2ccc(NS(=O)(=O)c3ccc(Cl)cc3)cc2OC[C@@H](C)N(C)C[C@@H]1C,8.3,4.6,0.2,12.4,-3.9,0.5
CCOc1ccc(NC(=O)CN2C(=O)COc3ccc(S(=O)(=O)N4CCCC4)cc32)cc1,-1.0,-0.3,-1.5,2.1,29.6,-22.6*
SMILES,S100A4 inh HTS,SIRT5 block,Cneo AK release,PGC1a acetyl inh,Statin myotox sup,Ecoli rRNA inh
O=[N+]([O-])c1ccc(C(O)C(CO)NC(=S)Nc2ccccc2)cc1 (stereo not drawn),-1.0,-0.8,.,.,.,-44.1*
CSc1cccc(NC(=O)C2CCN(S(=O)(=O)c3ccc4c(c3)NC(=O)CO4)CC2)c1,85.8*,-0.4,0.8,-7.2,-12.7,-4.1
Cc1ccc(C2CC(=O)Oc3cc(C)cc(C)c32)cc1 (stereo not drawn),-4.8,-1.5,-1.0,3.9,4.8,-46.7
CCN(CC)C(=O)CSc1ccccc1N,.,.,2.7,5.4,115.7*,.
Nc1ccc2c(c1)C(=O)c1cc(N)c(Cl)cc1-2,-0.9,.,-4.1,6.4,16.5,-18.6*
COC(=O)C1=C(C)NC(C)=C(C(=O)OC)C1c1ccc(C)o1,-1.6,4.6,2.7,21.4,.,.
O=C(COC(=O)c1cc(Cl)ccc1[N+](=O)[O-])NC1CC1,3.8,15.6*,-2.8,.,-4.1,-0.3
O=C(NC1CCCC1)c1cc2nc(-c3ccccc3)cc(-c3ccccc3)n2n1,2.1,-1.7,0.9,6.7,.,11.2
COc1ccc(CN(C)C[C@@H]2Oc3ccc(NS(=O)(=O)c4c(C)noc4C)cc3CC(=O)N([C@H](C)CO)C[C@H]2C)cc1,2.8,-2.6,.,-0.4,33.4,4.0
O=C(C[C@@H]1CC[C@@H](NC(=O)c2cccnc2)[C@@H](CO)O1)NCCN1CCCCC1,29.8,0.9,93.1*,4.5,5.7,3.8
CCOC(=O)N1CCN(C(=O)COc2cccc3c2CCN(Cc2cccc(C)c2)C3=O)CC1,8.3,0.9,.,.,2.6,-25.2*
COc1cccc(CSc2nnc(CSc3nc4nc(C)cc(C)n4n3)s2)c1,-4.3,-1.8,2.4,-2.5,-6.6,-29.1*
Cc1ccc(NC(=O)n2ccc(-c3ccc(-n4ccnc4)cc3)n2)cc1,-5.3,16.8*,.,4.6,.,1.0
CC(C)(C)[S@@](=O)N1Cc2cc(C(=O)N[C@@H]3CCN(Cc4ccccc4)C3)nc(-c3cccc(-c4cncnc4)c3)c2[C@H]1CCO,.,.,.,.,.,1.9
COc1ccccc1-c1ccc2c(c1)O[C@H](CN(C)S(=O)(=O)c1ccc(F)cc1)[C@H](C)CN([C@H](C)CO)S2(=O)=O,-4.4,26.0*,-0.4,4.6,-27.0,-3.8
COc1ccc(NC(=O)Nc2ccc3c(c2)C(=O)N([C@@H](C)CO)C[C@@H](C)[C@H](CN(C)Cc2ccc(C(F)(F)F)cc2)OCCCC[C@@H](C)O3)cc1,4.8,-11.1,49.1,-3.5,-59.4,-1.6
